From ChEMBL document CHEMBL1152663, “Antimalarial and antitrypanosomal activity of a series of amide and sulfonamide derivatives of a 2,5-diaminobenzophenone” (Bioorg Med Chem, 2009)
Activity calls are given as the source filed them. The rule behind the calls is not given here.

Columns and labels:
[1] = system: Trypanosoma brucei brucei; experiment: Antitrypanosomal activity against Trypanosoma brucei brucei TC221 after 48 hrs by alamar blue assay; type: functional, organism-based; conditions: TC221, 48 h
In short: (§1)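 T. b. brucei TC 221 trypomastigotes grown in Baltz medium; 10⁴ parasites/mL exposed to graded compound concentrations (DMSO or 0.1 M NaOH solutions) at 37 °C, 5% CO₂. Alamar Blue absorbance at 550 nm (reference 630 nm) read at 48 h and 72 h. Parasite-only and compound-only controls; ED₅₀ by linear interpolation of three measurements.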

[2] = Selectivity index, ratio of CC50 for human HeLa cells to IC50 for Plasmodium falciparum Dd2 […] cells; type: functional
In short: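 Selectivity index computed as HeLa CC₅₀ (72 h methylene blue assay) divided by P. falciparum Dd2 IC₅₀ (72 h [³H]-hypoxanthine assay).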

[3] = system: Trypanosoma brucei brucei; experiment: Antitrypanosomal activity against Trypanosoma brucei brucei TC221 after 72 hrs by alamar blue assay; type: functional, organism-based; conditions: TC221, 72 h; in short: as §1
Plasmodium falciparum = experiment: Antimalarial activity against Plasmodium falciparum Dd2 […] cells after 72 hrs by [3H]hypoxanthine incorporation assay; type: functional, organism-based
In short: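 Synchronized (sorbitol) blood-stage P. falciparum Dd2 cultures exposed to a range of compound concentrations for 72 h; growth read by [³H]-hypoxanthine incorporation, percent inhibition used to derive IC₅₀. At least three independent repeats, mean ± SEM.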

[4] = molecular target: T1, Multidrug resistance protein Pgh1 (Plasmodium falciparum) (UniProt Q9NG76); experiment: Inhibition of Plasmodium PGH1-mediated fluorochrome accumulation into parasite digestive vacuole at […] concentration
T1 sequence (whole entry): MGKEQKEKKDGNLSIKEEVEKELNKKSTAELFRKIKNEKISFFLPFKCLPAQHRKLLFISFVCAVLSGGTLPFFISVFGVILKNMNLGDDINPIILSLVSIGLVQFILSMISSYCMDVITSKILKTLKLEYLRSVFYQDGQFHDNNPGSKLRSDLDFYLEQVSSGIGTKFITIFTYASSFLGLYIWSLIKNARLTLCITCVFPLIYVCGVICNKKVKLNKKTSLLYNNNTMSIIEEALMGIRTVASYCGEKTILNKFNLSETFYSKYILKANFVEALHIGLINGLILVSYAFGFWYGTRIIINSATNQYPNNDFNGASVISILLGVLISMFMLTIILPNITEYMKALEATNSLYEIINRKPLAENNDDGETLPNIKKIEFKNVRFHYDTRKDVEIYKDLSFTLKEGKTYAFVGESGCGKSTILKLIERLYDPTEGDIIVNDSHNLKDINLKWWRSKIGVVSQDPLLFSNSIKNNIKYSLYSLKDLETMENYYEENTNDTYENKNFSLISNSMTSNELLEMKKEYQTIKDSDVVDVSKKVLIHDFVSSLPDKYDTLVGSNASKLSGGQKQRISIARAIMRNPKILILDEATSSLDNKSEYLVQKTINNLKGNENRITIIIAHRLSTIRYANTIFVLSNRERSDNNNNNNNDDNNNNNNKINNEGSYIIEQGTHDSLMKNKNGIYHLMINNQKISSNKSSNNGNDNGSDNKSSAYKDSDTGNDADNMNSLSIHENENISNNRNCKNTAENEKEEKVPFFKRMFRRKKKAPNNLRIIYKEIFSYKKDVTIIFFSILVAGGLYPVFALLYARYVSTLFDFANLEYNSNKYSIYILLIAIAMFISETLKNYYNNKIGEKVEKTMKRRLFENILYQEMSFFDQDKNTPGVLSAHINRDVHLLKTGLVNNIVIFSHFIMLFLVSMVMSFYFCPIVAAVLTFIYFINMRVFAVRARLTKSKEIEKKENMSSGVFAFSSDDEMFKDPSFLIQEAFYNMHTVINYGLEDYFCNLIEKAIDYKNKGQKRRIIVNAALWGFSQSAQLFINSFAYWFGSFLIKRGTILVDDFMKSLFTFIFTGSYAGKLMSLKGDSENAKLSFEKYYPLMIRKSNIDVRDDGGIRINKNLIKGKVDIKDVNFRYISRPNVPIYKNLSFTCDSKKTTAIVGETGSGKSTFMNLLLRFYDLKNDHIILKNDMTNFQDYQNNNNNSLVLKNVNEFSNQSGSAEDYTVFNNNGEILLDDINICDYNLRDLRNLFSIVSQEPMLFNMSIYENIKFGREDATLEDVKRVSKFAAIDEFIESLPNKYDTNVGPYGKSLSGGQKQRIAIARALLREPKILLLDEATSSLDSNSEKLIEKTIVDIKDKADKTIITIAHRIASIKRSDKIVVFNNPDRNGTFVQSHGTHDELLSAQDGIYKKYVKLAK

[5] = Cytotoxicity against human HeLa cells after 72 hrs by methylene blue staining; type: cell-based
In short: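 HeLa cells in RPMI 1640 with 10% heat-inactivated FBS and gentamicin; ~10,000 cells/well preincubated 48 h, then exposed to compound (DMSO stock 10 mg/mL diluted 1:200) for 72 h at 37 °C, 5% CO₂. Glutaraldehyde fixation, 0.05% methylene blue staining, elution with 0.33 M HCl, OD 660 nm.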

[6] = molecular target: ATP-dependent translocase ABCB1 (Homo sapiens, UniProt P08183); experiment: Inhibition of ABCB1 overexpressed in human CCRF-CEM/VCR1000 cell assessed as inhibition of daunomycin efflux after 30 mins by FACS analysis

| IC50 [1] | IC50 [3] | IC50 (Plasmodium falciparum) | inhibition [4] | EC50 [6] | SMILES | Ratio CC50/IC50 [2] | CC50 at 72 h [5] |
| --- | --- | --- | --- | --- | --- | --- | --- |
| 49.4 µM | 83.2 µM | > 16 µM | inactive | – | CN1CCN(CC(=O)Nc2ccc(NC(=O)c3ccccc3)cc2C(=O)c2ccccc2)CC1 | >7 | > 109 µM |
| 0.81 µM | 2.01 µM | 2.01 µM | inactive | 0.48 µM | CN1CCN(CC(=O)Nc2ccc(NC(=O)c3ccc4ccccc4c3)cc2C(=O)c2ccccc2)CC1 | 5 | 9 µM |
| 13.9 µM | 21.9 µM | 6.72 µM | inactive | 2.23 µM | CN1CCN(CC(=O)Nc2ccc(NC(=O)CCc3ccccc3)cc2C(=O)c2ccccc2)CC1 | 12 | 80 µM |
| 53.4 µM | 71.5 µM | > 16 µM | inactive | – | CCC(=O)Nc1ccc(NC(=O)CN2CCN(C)CC2)c(C(=O)c2ccccc2)c1 | >8 | > 122 µM |
| 23.1 µM | 22.9 µM | 9.45 µM | inactive | – | CC(=O)Nc1ccc(NC(=O)CN2CCN(C)CC2)c(C(=O)c2ccccc2)c1 | 6 | 53 µM |
| 16.7 µM | 24.6 µM | 7.19 µM | inactive | 3.3 µM | CCC(=O)Nc1ccc(NC(=O)C(c2ccccc2)N2CCN(C)CC2)c(C(=O)c2ccccc2)c1 (racemic) | 12 | 84 µM |
| 9.05 µM | 6.59 µM | 9.72 µM | inactive | 6.29 µM | CC(=O)Nc1ccc(NC(=O)C(c2ccccc2)N2CCN(C)CC2)c(C(=O)c2ccccc2)c1 (racemic) | 11 | 105 µM |

Continued, molecule first:

| SMILES | IC50 [1] | IC50 [3] | IC50 (Plasmodium falciparum) | inhibition [4] | EC50 [6] | Ratio CC50/IC50 [2] | CC50 at 72 h [5] |
| --- | --- | --- | --- | --- | --- | --- | --- |
| CC1CCN(C(=O)Nc2ccc(NC(=O)C(c3ccccc3)N3CCN(C)CC3)c(C(=O)c3ccccc3)c2)CC1 (centres undefined) | – | – | > 16 µM | inactive | 4.97 µM | – | – |
| CC(C)N(C(=O)Nc1ccc(NC(=O)C(c2ccccc2)N2CCN(C)CC2)c(C(=O)c2ccccc2)c1)C(C)C (centres undefined) | – | – | 0.11 µM | inactive | 0.46 µM | 36 | 4 µM |
| CN1CCN(C(C(=O)Nc2ccc(NC(=O)c3cccnc3)cc2C(=O)c2ccccc2)c2ccccc2)CC1 (centres undefined) | 5.06 µM | 7.02 µM | 2.26 µM | inactive | 5.12 µM | 16 | 37 µM |
| CN1CCN(C(C(=O)Nc2ccc(NC(=O)c3ccccc3)cc2C(=O)c2ccccc2)c2ccccc2)CC1 (racemic) | 3.28 µM | 3.28 µM | 1.61 µM | inactive | 0.24 µM | 10 | 16 µM |
| CN1CCN(C(C(=O)Nc2ccc(NS(C)(=O)=O)cc2C(=O)c2ccccc2)c2ccccc2)CC1 (racemic) | 5.58 µM | 5.84 µM | 10.6 µM | inactive | 15.5 µM | 9 | 99 µM |
| CN1CCN(C(C(=O)Nc2ccc(NC(=O)c3ccc4ccccc4c3)cc2C(=O)c2ccccc2)c2ccccc2)CC1 (racemic) | 1.98 µM | 2.64 µM | 0.24 µM | inactive | 0.04 µM | 17 | 4 µM |
| CN1CCN(C(C(=O)Nc2ccc(NC(=O)CCc3ccccc3)cc2C(=O)c2ccccc2)c2ccccc2)CC1 (racemic) | 3.27 µM | 3.02 µM | 1.8 µM | inactive | 0.06 µM | 4 | 8 µM |
| CN1CCN(C(C(=O)Nc2ccc(NC(=O)Cc3ccccc3)cc2C(=O)c2ccccc2)c2ccccc2)CC1 (racemic) | 3.64 µM | 3.25 µM | 2 µM | inactive | 0.36 µM | 8 | 16 µM |
| CN1CCN(C(C(=O)Nc2ccc(NC(=O)c3cccc4ccccc34)cc2C(=O)c2ccccc2)c2ccccc2)CC1 (racemic) | 1.93 µM | 2.68 µM | 0.93 µM | inactive | 0.23 µM | 4 | 4 µM |
| CN1CCN(C(C(=O)Nc2ccc(NS(=O)(=O)c3ccccc3)cc2C(=O)c2ccccc2)c2ccccc2)CC1 (racemic) | 5.38 µM | 2.92 µM | 0.91 µM | inactive | 0.89 µM | 29 | 26 µM |
| CN1CCN(C(C(=O)Nc2ccc(N(S(=O)(=O)c3ccccc3)S(=O)(=O)c3ccccc3)cc2C(=O)c2ccccc2)c2ccccc2)CC1 (racemic) | 3.01 µM | 3.12 µM | 1.24 µM | inactive | 0.04 µM | 10 | 12 µM |
| CN1CCN(C(C(=O)Nc2ccc(NC(=O)C(C)(C)C)cc2C(=O)c2ccccc2)c2ccccc2)CC1 (racemic) | 11.4 µM | 4.67 µM | 3.04 µM | inactive | 0.39 µM | 15 | 45 µM |
